Source: PubChem (several laboratories)
Most compounds without a hit are left out; they make up all but 6% or so of the library.
Jurkat viability – cytotoxicity toward Jurkat T cells, primary screen, cytotoxicity control, cell-based, Jurkat E6.1, 60K MLSMR library; Jurkat E6.1 viability, ATP luminescence, 48 h; actives 1.2% (n = 56,000); inhibition, % at 4 µM; AID 463, 2006;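 active means inhibition above the mean inhibition of all tested compounds plus 3 SD, cut at about 28% in these data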
H69AR inhibit – proliferation blockers of H69AR lung cancer cells, primary screen, cell-based, human, 86K library; H69AR lung tumor viability, ATP luminescence, 72 h; stronger effect = lower value; viability, % at 10 µM; actives 6% (n = 85,000);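 active means viability at or below 40%; inactive means viability above 40%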;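 further: multidrug resistant small cell line overexpressing MRP-1 efflux transporter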
Fibroblast inh – antiproliferative effect on LL 47 fibroblasts – human, LL 47 cells, CellTiter-Glo luminescence, primary screen; AID 719, 2007; viability, % at 10 µM; LL 47 human lung fibroblast viability, ATP luminescence; stronger effect = lower value; actives 1.1% (n = 85,000);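 active means viability at or below 50% in the single dose screen; inactive means viability above 50%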;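 further: compound exposure lasted 72 h before the ATP readout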
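Assay system: human lung fibroblast line LL 47, low passage. Input: 1,150 fibroblasts seeded per well. Times: overnight cell rest, 72 h compound treatment at 37 °C. Evaluation: % viability of median cell-only signal. Technique: luminescent ATP detection, CellTiter-Glo. Control set: cell-only wells, no compound.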
PTK2B oligo ant – antagonists of Pyk2 self-association, primary screen, Q293 cells, FERM NanoBiT luminescence, HTS | actives 0.83% (n = 99,000) | Protein-tyrosine kinase 2-beta (Homo sapiens), Q14289 | stronger effect = lower value | z-score (the deposit names both 25 µM and 10 µM) | AID 1347419, 2020;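 active means Z-score of -3 or lower, scaled per plate to the spread of control and sample wells; inactive means z-score above -3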;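 further: negative z-score means lost luminescence so less FERM oligomerization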
Target sequence (Q14289 whole entry, looked up): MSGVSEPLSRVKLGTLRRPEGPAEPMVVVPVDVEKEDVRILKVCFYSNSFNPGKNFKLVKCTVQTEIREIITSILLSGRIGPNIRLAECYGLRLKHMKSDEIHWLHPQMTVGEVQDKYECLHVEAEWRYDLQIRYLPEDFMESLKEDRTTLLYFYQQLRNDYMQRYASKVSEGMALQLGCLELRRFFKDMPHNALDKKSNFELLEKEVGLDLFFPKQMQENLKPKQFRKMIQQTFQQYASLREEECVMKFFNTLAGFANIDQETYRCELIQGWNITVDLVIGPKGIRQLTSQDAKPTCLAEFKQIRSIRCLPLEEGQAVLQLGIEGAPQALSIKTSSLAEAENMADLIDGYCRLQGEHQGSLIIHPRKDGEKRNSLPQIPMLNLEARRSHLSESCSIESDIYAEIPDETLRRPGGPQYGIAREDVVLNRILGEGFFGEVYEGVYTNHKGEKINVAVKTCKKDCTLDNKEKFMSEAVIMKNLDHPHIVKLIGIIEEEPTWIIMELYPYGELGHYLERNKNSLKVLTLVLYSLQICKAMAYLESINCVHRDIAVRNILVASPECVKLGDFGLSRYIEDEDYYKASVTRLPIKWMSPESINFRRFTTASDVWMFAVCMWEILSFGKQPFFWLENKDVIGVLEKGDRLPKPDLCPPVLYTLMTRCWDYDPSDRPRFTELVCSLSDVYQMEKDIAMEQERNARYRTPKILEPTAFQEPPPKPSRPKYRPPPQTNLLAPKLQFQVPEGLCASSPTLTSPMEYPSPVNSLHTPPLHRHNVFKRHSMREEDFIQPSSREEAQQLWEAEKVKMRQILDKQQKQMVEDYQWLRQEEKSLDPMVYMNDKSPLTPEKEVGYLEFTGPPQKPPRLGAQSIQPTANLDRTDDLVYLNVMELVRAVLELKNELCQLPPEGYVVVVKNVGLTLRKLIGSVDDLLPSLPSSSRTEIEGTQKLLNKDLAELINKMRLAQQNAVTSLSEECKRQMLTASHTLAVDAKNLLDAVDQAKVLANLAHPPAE
cytoskel mod – modifiers of F-actin cytoskeleton organization, primary screen, imaging, HUVEC, phalloidin staining, high-content imaging. HUVEC TNFa F-actin phalloidin imaging. inhibition, % at 2 µM. actives 0.18% (n = 91,000). AID 836, 2007;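 active means inhibition above the batch mean plus 3 SD and confirmed as a hit by visual image inspection, cut at about 30% in these data, passing the limit was not always enough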
HUVEC prolif 384 – inhibitors of HUVEC proliferation, primary screen, cell-based, 384-well; viability, % at 10 µM (by protocol); actives 1.1% (n = 86,000); CellTiter-Glo luminescence, 72 h; stronger effect = lower value;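 active means viability at or below 30%; inactive means viability above 30%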
A number is an active result; – = inactive; · = no result shown.

SMILES	Jurkat viability	H69AR inhibit	Fibroblast inh	PTK2B oligo ant	cytoskel mod	HUVEC prolif 384
O=C(CNCCC1=CCCCC1)Nc1ccc(N2CCCCCC2)cc1	·	0.2	23.5	–	·	2.0
CCOC(=O)c1c(C)c(C(=O)Nc2ccc(N(C)C)cc2)c(C)n1CC	59	19	–	–	–	–
N#Cc1c(SCC(N)=O)nc2c(c1-c1ccc(OCc3ccccc3)cc1)CCCC2	·	–	–	·	–	–
Cc1ccccc1Cc1c(C)nc2c(C(=O)NCc3ccco3)cnn2c1C	–	40	–	–	–	–
CCC(CO)n1cnnc1-c1ccncc1 (centres undefined)	–	–	–	–	–	–
CCn1cc(C(=O)Nc2nnc(C)s2)c(=O)c2cc(F)c(N3CCN(C(=O)c4ccco4)CC3)cc21	·	–	–	·	–	–
CCc1nn(-c2ccccc2)c2c1-c1cc(OC)c(OC)cc1C1(N2)C(=O)Nc2ccccc21 (centres undefined)	·	–	–	–	–	–
Cc1cc(C(=O)CSc2nnnn2-c2ccccc2)c(C)n1CCc1ccccc1	·	19	–	–	–	–
O=C(c1c[nH]c(C(=O)C(Cl)(Cl)Cl)c1)c1ccccc1Cl	·	23	–	–	–	–
Cn1c(-c2c(N)n(CCc3ccccc3)c3nc4ccccc4nc23)nc2ccccc21	·	36	–	–	–	–
O=c1[nH]c(CSc2nc3ccccc3o2)nc2c1cnn2-c1ccccc1	·	18	–	–	·	–
CCc1cccc(NC(=O)Cn2c(=O)oc3cc(S(=O)(=O)N4CCOCC4)ccc32)c1	·	–	–	·	–	–
COC(=O)c1[nH]c2ccc(C)cc2c1NC(=O)CN1CCCCC1C (centres undefined)	–	·	·	·	·	·
CCCC(C)c1nnc(NC(=O)c2cc(C(=O)OC)cc([N+](=O)[O-])c2)s1 (centres undefined)	·	·	·	–	–	·
O=c1[nH]c2cc3c(cc2cc1C(c1nnnn1C1CCCC1)N1CCSCC1)OCCO3 (centres undefined)	–	6.4	–	–	–	–
Cc1ccc(Cn2nnnc2CN2CCC(c3nc4ccc(Cl)cc4[nH]3)CC2)cc1	·	·	·	–	–	·
COc1ccccc1Nc1nnc(SCC(=O)c2cc(C)n(CC3CCCO3)c2C)s1 (centres undefined)	·	37.8	–	–	–	–
c1ccc(-n2ncc3c(N4CCN(c5ccccn5)CC4)nc(N4CCCCC4)nc32)cc1	–	–	–	·	·	–
CCC(C(=O)NC(C)(C)C)N(C(=O)Cn1nnc(-c2ccccc2F)n1)c1cccc2c1CCCC2 (centres undefined)	·	·	·	–	–	·
O=C(N/N=C\c1cc(Br)cs1)C1COc2ccccc2O1 (centres undefined)	·	27.1	–	–	–	–
COC(=O)c1ccccc1NS(=O)(=O)c1ccc2c3c(cccc13)C(=O)N2	–	–	–	-3.67	–	–
c1ccc(-c2nc3nonc3nc2-c2ccccc2)cc1	–	1.9	17	–	–	–
O=C(c1cnc2n(c1=O)CCS2)N1CCN(c2ccc([N+](=O)[O-])cc2)CC1	·	–	–	·	–	–
Cc1ccc(Cl)cc1N1CCN(C(=O)COc2ccc(S(=O)(=O)NC(C)C)cc2)CC1	54.1	–	–	·	–	–
O=C(Nc1ccc(Cl)cc1)NC1CCCCC1	·	–	–	–	–	–
SMILES	Jurkat viability	H69AR inhibit	Fibroblast inh	PTK2B oligo ant	cytoskel mod	HUVEC prolif 384
CCOC(=O)N1CC=C2C(C#N)=C(N)C(C#N)(C#N)[C@H](c3ccccc3OCC)[C@H]2C1	–	–	–	–	–	–
CC(C)c1ccc(C(=O)CSc2n[nH]c(-c3ccncc3)n2)cc1	·	31	–	–	–	–
CC1CCCCC1NC(=S)Nc1ccc(SC(F)F)cc1 (centres undefined)	·	32.0	44.4	–	–	–
Cc1ccc(-n2nnc3c(=O)n(Cc4cccc(C)c4)cnc32)cc1	–	–	–	·	–	–
Cc1c(Cl)cccc1Nc1nc(N)nc(CSc2ncccn2)n1	–	1.4	–	–	–	–
CCOC(=O)/C(C(C)=O)=C1\OC(=O)c2ccccc21	–	–	–	–	·	–
Cc1cnc(NC(=O)c2c(O)c3cccc4c3n(c2=O)CCC4)s1	–	5.7	–	·	–	–
COc1cc2nc(N3CCN(C(=O)C4COc5ccccc5O4)CC3)nc(N)c2cc1OC (centres undefined)	·	29	–	·	·	–
Cc1ccc(S(=O)(=O)n2cnc3cc([N+](=O)[O-])ccc32)c(C)c1C	·	·	·	–	–	·
CCOc1ccc(-c2nnc3sc(-c4ccccc4OC)nn23)cc1	·	–	–	–	–	–
CC(C)(C)CC(=O)Nc1nnc(C(F)(F)F)s1	·	–	–	–	–	–
C=CCNc1nc(N)c(C(=O)Nc2cc(C)on2)s1	–	–	–	–	–	–
CCc1ccc(NC(=O)N(C2CCCCC2)C(C)c2cccnc2)cc1 (centres undefined)	·	–	–	–	–	–
COc1ccc(C2C(C(C)=O)=C(O)C(=O)N2c2ccc(Br)cn2)cc1 (centres undefined)	·	·	·	–	–	·
Cc1nnc2sc(-c3ccc(NC(=O)c4cccnc4)cc3)nn12	–	10.1	–	·	–	–
O=S(=O)(c1cccc(NC(=S)Nc2ccc(Br)cc2Cl)c1)N1CCOCC1	·	·	·	–	–	·
COc1ccc(N(CC(=O)Nc2cccc(C)c2)S(=O)(=O)c2c(C)n[nH]c2C)cc1	–	–	–	–	–	–
Cc1cc(C)c(C)c(S(=O)(=O)NCc2ccc(C(=O)N3CCCCC3)cc2)c1C	·	33.1	–	–	–	–
CCOC(=O)c1nnc(-c2ccccc2)nc1NCc1ccc(Cl)cc1	·	·	·	–	–	·
CC(C)OC(=O)c1ccc(NC(=O)Cn2c(-c3nonc3N)nc3ccccc32)cc1	·	–	–	-4.2	–	–
CCN(CC)S(=O)(=O)c1ccc2oc(C(=O)NC(C)C)c(C)c2c1	·	29	–	–	·	–
COc1ccc(-c2nnc(NC(=O)c3ccc(S(=O)(=O)N4CCCc5ccccc54)cc3)o2)cc1	–	17	–	-3.7	–	3.0
CCCc1ccc(Oc2cn[nH]c2-c2ccc(O)cc2O)cc1	–	29	–	–	–	–
O=C(CCCSc1nnnn1-c1ccccc1)c1ccc(F)cc1	·	·	·	·	–	·
COC(=O)CS(=O)(=O)c1nnc([C@H](Cc2ccccc2)NC(=O)OC(C)(C)C)o1	–	0.3	0.9	–	–	–
COc1ccccc1NC(=O)Nn1cnnc1	·	–	–	–	·	–
O=C(NC1CCCCC1)c1sc(=S)n2c1[nH]c(=O)c1ccccc12	–	–	–	-3	–	–
O=C(CNC1CCCCCC1)Nc1ccc(N2CCCC2)cc1	·	·	·	·	–	·
Cc1c(/C(O)=C2/C(=O)C(=O)N(CCCN3CCOCC3)C2c2ccncc2)cnn1-c1ccccc1 (centres undefined)	·	–	–	·	·	–
